≈ marks a conversion by molar mass, not a printed value. Calls of active or inactive are those of the source. No cut-off for these calls is given here.
Experiments:
Cannabinoid receptor 2 [1] = target: T1, Cannabinoid receptor 2 (Homo sapiens, UniProt P34972); assay: Agonist activity at human CB2 receptor expressed in CHO cells assessed as [35S]-GTPgammaS binding preincubated for 25 mins measured after 30 mins by scintillation proximity assay; type: functional, cell-based
Cannabinoid receptor 2 [2] = target: T1, Cannabinoid receptor 2; assay: Agonist activity at human CB2 receptor expressed in CHO cells assessed as [35S]-GTPgammaS binding preincubated for 25 mins measured after 30 mins by scintillation proximity assay relative to control; type: functional, cell-based
Cannabinoid receptor 1 [3] = target: T2, Cannabinoid receptor 1 (Homo sapiens, UniProt P21554); assay: Agonist activity at human CB1 receptor expressed in CHO cells assessed as [35S]-GTPgammaS binding preincubated for 25 mins measured after 30 mins by scintillation proximity assay relative to control; type: functional, cell-based
T2 sequence (P21554 whole entry): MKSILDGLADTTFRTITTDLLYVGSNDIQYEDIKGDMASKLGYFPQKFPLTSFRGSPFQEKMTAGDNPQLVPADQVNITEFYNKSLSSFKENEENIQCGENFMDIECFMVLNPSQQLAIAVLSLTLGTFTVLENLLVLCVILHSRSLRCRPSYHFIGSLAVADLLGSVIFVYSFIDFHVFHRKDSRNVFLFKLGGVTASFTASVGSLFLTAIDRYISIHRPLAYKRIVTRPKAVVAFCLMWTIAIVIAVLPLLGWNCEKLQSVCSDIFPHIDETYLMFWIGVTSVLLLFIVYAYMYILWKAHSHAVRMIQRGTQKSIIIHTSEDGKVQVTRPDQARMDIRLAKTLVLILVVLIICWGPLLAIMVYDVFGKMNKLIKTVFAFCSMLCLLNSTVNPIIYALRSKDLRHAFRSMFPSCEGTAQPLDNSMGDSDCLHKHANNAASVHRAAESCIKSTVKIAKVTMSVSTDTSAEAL

Cannabinoid receptor 1 [4] = target: T2, Cannabinoid receptor 1; assay: Agonist activity at human CB1 receptor expressed in CHO cells assessed as [35S]-GTPgammaS binding preincubated for 25 mins measured after 30 mins by scintillation proximity assay; type: functional, cell-based
[5] = Drug metabolism in dog liver microsomes at 4 uM after 30 mins by LC-ESI/MS analysis; type: ADME, Canis lupus familiaris, Microsome; conditions: read-out: Drug metabolism
[6] = Drug metabolism in rat liver microsomes at 4 uM after 30 mins by LC-ESI/MS analysis; type: ADME, Microsome; conditions: read-out: Drug metabolism
[7] = Drug metabolism in human liver microsomes at 4 uM after 30 mins by LC-ESI/MS analysis; type: ADME, Microsome; conditions: read-out: Drug metabolism
Homo sapiens [8] = organism: Homo sapiens; assay: Selectivity ratio of EC50 for human CB1 receptor to EC50 for human CB2 receptor
[9] = Dissociation constant, pKa of the compound; type: physicochemical
Rattus norvegicus [10] = assay: Analgesic activity in monoiodoacetic acid rat model of osteoarthritic pain assessed as decrease in pain at 10 mg/kg, po pretreated with CB2 antagonist SR144528 at 3 mg/kg, ip administered 30 mins prior to compound treatment; type: functional, organism-based
Outline: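 SR-144528 given at 3 mg/kg ip 30 min before the oral test dose (10 mg/kg) in the rodent monoiodoacetic acid osteoarthritic knee pain model.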

Rattus norvegicus [11] = assay: Analgesic activity in monoiodoacetic acid rat model of osteoarthritic pain assessed as decrease in pain at 10 mg/kg, po measured after 29 days relative to control; type: functional, organism-based; set-up: dose 10 mg/kg
Rattus norvegicus [12] = assay: Hepatic clearance in Sprague-Dawley rat at 1 mg/kg, iv; type: ADME, organism-based, Liver; set-up: dose 1 mg/kg, route intravenous; conditions: in vivo
Outline: (§1)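 Male Sprague–Dawley rats dosed 1 mg/kg iv and 1 mg/kg po; plasma pharmacokinetic parameters derived from the iv and oral arms.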

[13] = Volume of distribution in Sprague-Dawley rat at 1 mg/kg, iv; type: ADME, organism-based; set-up: dose 1 mg/kg, route intravenous; conditions: in vivo; outline: as §1
[14] = Oral bioavailability in Sprague-Dawley rat at 1 mg/kg; type: ADME, organism-based; conditions: in vivo; outline: as §1
Cytochrome P450 2D6 = Cytochrome P450 2D6 (Homo sapiens, UniProt P10635); assay: Inhibition of CYP2D6; type: ADME
Sequence of Cytochrome P450 2D6 (P10635 whole entry): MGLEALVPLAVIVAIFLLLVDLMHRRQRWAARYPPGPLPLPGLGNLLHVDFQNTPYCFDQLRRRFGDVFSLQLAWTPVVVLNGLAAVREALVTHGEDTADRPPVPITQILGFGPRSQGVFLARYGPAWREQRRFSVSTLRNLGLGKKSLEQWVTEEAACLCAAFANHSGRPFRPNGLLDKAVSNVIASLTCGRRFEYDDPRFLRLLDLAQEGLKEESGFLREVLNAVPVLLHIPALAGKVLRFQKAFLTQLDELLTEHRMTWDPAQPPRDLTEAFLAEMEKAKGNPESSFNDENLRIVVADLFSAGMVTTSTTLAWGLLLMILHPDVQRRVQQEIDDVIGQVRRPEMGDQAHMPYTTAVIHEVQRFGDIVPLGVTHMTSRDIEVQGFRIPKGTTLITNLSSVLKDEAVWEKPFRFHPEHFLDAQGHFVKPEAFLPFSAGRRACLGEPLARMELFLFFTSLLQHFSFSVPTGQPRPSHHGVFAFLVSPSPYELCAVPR

[15] = (§2) Binding affinity to 5HT1; set-up: species or system Homo sapiens
[16] = target: Voltage-gated inwardly rectifying potassium channel KCNH2 (Homo sapiens, UniProt Q12809); assay: Displacement of [3H]dofetilide from human Erg expressed in human HEK293 cells; type: cell-based
Sequence of Voltage-gated inwardly rectifying potassium channel KCNH2 (Q12809 whole entry): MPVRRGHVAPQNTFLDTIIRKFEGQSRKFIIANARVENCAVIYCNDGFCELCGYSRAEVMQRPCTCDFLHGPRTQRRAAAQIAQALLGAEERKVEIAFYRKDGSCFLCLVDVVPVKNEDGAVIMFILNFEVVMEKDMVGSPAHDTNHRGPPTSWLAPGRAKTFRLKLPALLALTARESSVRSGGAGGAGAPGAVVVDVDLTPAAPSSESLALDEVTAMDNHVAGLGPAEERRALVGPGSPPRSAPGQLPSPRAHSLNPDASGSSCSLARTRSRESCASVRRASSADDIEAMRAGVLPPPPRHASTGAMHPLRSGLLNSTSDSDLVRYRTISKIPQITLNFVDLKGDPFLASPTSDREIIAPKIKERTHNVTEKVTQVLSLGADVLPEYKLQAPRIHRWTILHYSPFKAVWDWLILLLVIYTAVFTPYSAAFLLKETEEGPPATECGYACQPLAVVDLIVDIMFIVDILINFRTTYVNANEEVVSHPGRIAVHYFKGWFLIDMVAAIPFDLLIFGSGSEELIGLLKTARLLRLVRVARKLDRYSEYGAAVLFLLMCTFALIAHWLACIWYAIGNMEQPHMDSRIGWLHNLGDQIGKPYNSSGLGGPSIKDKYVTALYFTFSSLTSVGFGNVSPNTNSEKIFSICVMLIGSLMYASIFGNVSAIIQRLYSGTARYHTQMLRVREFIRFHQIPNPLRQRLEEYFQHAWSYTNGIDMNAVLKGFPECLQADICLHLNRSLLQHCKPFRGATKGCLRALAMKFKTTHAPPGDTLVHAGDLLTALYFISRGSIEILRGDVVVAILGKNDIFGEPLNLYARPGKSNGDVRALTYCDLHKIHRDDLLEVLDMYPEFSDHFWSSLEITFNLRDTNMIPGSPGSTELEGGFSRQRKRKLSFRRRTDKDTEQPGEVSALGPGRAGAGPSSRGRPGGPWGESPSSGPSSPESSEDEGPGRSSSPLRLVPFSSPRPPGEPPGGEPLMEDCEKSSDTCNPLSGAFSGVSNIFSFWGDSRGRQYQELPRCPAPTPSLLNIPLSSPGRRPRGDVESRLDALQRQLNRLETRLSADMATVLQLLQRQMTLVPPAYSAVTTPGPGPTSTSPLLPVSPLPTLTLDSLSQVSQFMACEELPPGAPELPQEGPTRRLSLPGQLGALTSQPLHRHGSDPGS
Outline: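 hERG affinity measured by [3H]-dofetilide displacement from hERG channels stably expressed in HEK293 cells.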

Cannabinoid receptor 2 [17] = target: T3, Cannabinoid receptor 2 (Rattus norvegicus, UniProt Q9QZN9); assay: Displacement of [3H]-CP-55,940 from rat CB2 receptor expressed in CHO cells; type: cell-based
T3 sequence (Q9QZN9 whole entry): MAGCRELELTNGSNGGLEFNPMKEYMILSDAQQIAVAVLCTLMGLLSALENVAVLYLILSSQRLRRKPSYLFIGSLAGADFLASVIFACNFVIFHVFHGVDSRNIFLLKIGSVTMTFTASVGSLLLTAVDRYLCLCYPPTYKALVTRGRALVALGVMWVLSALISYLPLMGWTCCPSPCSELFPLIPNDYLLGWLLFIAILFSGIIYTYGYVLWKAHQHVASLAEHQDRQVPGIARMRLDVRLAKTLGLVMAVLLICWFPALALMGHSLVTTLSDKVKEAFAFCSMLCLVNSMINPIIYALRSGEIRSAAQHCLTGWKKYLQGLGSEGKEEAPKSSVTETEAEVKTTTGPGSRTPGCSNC

[18] = Solubility of the compound in simulated gastrointestinal fluid at pH 6.8; type: physicochemical
Outline: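 Solubility determined in simulated GI fluid at pH 6.8.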

Cannabinoid receptor 2 [19] = target: T1, Cannabinoid receptor 2; assay: Displacement of [3H]-CP-55,940 from human CB2 receptor expressed in CHO cells; type: cell-based
[20] = Lipophilicity, log P of the compound; type: physicochemical; conditions: octanol/water
Rattus norvegicus [21] = assay: Analgesic activity in monoiodoacetic acid rat model of osteoarthritic pain assessed as decrease in pain at 3 mg/kg, po measured after 29 days relative to control; type: functional, organism-based; set-up: dose 3 mg/kg
[22] = Ratio of drug uptake in brain to plasma of Sprague-Dawley rat; type: ADME; conditions: read-out: BPR
[23] = Aqueous solubility of the compound at pH 7; type: physicochemical; conditions: buffer
cytochrome P450 = cytochrome P450 (Homo sapiens, UniProt P04798+P05177+P05181+P08684+P10632+P10635+P11509+P11712+P13584+P20813+P20815+P20853+P24462+P24903+P33260+P33261+P51589+P78329+P98187+Q02928+Q08477+Q16678+Q16696+Q5TCH4+Q6VVX0+Q7Z449+Q8TAV3+Q96SQ9+Q9HB55); assay: Inhibition of cytochrome P450; type: ADME
Homo sapiens [24] = organism: Homo sapiens; assay: as §2
Rattus norvegicus [25] = assay: Induction of hypothermia in monoiodoacetic acid rat model of osteoarthritic pain at 0.5 mg/kg, ip; type: organism-based; set-up: dose 0.5 mg/kg, route intraperitoneal; conditions: in vivo
Outline: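 Rats given the non-selective cannabinoid agonist (positive control) at 0.5 mg/kg ip. Body temperature drop was the read-out, used as an in vivo marker of central CB1 receptor activation.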

T1 sequence (P34972 whole entry): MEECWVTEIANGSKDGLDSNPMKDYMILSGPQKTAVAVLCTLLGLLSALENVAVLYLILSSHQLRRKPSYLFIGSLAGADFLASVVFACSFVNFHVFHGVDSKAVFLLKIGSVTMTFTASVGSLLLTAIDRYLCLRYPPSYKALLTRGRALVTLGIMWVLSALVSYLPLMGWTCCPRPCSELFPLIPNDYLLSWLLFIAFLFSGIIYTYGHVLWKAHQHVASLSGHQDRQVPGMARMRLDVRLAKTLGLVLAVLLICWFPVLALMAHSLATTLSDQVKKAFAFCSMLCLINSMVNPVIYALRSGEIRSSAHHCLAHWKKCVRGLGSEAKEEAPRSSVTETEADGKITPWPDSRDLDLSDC

SMILES	EC50 (Cannabinoid receptor 2 [1]) [nM]	Efficacy (Cannabinoid receptor 2 [2]) [%]	EC50 (Cannabinoid receptor 1 [4]) [nM]	metabolised at 0.5 h, 4 µM [5] [%]	metabolised at 0.5 h, 4 µM [6] [%]	metabolised at 0.5 h, 4 µM [7] [%]	Ratio EC50 (Homo sapiens [8])	further results
Cc1nc(N2CCN(C)CC2)c2cc(-c3ccccc3)sc2n1	44.4	90.6	5910	97	95	56	133	Efficacy (Cannabinoid receptor 1 [3]): 70.9%
Cc1nc(N2CCC(C)CC2)c2cc(-c3ccccc3)sc2n1	199	85.3	> 100000	75	93	49	> 502	–
CCN1CCN(c2nc(C)nc3sc(-c4ccccc4)cc23)CC1	24.8	84.5	2600	97	94	73	104	Efficacy (Cannabinoid receptor 1 [3]): 73.6%; pKa [9]: 7.5; Activity (Rattus norvegicus [10]): inactive; Activity (Rattus norvegicus [11]): Active; CLH (Rattus norvegicus [12]): 90 mL/min/kg; Vd [13]: 10 L/kg; bioavailability [14]: 91%; IC50 (Cytochrome P450 2D6): 3000 nM; Ki [15]: 1000 nM; IC50 [16]: > 10000 nM; Ki (Cannabinoid receptor 2 [17]): 16 nM; solubility [18]: > 200 µM; Ki (Cannabinoid receptor 2 [19]): 82 nM; logP [20]: 3.7
COC(=O)NCCn1c(-c2ccccc2Cl)nc2c(N3CCN(C)CC3)nc(C)nc21	47.5	79.5	> 100000	62	25	14	> 2110	–
CC(=O)N1CCN(c2nc(C)nc3sc(-c4ccccc4)cc23)CC1	184	95.4	> 100000	62	28	25	> 543	solubility [18]: 41 µM (≈ 14.5 µg/mL)
O=C(O)Cc1ccccc1Nc1c(Cl)cccc1Cl	–	–	–	–	–	–	–	Activity (Rattus norvegicus [21]): Active
CCN1CCN(c2nc(C)nc3c2nc(-c2ccccc2Cl)n3C)CC1	–	–	–	–	–	–	–	Kp [22]: 1; solubility [23]: > 2000 µg/mL; IC50 (cytochrome P450): > 10000 nM; Activity (Homo sapiens [24]): Active; logP [20]: 3.1
CCCCCCC(C)(C)c1ccc([C@@H]2C[C@H](O)CC[C@H]2CCCO)c(O)c1 [CP-55940]	–	–	–	–	–	–	–	Activity (Rattus norvegicus [25]): Toxic

Source: ChEMBL document CHEMBL2057154, “Discovery and optimization of novel purines as potent and selective CB2 agonists” (Bioorg Med Chem Lett, 2012)
